The target of data set [1] is T1, Steryl-sulfatase (Homo sapiens) (UniProt P08842).
T1 sequence (whole entry): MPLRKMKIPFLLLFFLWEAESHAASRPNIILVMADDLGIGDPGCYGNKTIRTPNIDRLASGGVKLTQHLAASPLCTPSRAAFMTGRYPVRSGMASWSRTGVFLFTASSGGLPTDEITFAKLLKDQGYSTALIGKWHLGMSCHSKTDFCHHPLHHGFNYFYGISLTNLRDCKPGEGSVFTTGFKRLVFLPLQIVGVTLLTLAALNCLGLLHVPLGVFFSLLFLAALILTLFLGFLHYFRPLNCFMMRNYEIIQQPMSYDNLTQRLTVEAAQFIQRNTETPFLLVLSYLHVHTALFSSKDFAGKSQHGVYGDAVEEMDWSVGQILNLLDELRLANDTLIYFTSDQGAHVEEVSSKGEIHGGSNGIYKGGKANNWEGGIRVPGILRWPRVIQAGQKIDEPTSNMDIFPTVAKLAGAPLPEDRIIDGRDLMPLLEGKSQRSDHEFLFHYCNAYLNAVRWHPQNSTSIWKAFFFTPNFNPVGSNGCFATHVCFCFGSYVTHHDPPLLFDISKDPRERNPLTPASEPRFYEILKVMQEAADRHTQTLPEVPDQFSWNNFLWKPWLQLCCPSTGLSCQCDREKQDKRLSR
Kind of data set: Reversible inhibition of human steroid sulfatase using 4-methylumbelliferyl sulfate substrate assessed as enzyme activity recovery at 1 uM after 60 mins by fluorescence assay. The arrangement: scale not given: the % may be the effect or the level left. The essentials: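 Aliquots are assayed with 4 mM 4-MUS at 0 and 60 min. The rest is dialysed against 0.1 M Tris-HCl pH 7.0, 0.1% Triton X-100, with activity measured at 540, 1020 and 1500 min. Triplicates, with an inhibitor-free control.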

Data set [2] has as its target T2, Steryl-sulfatase (Homo sapiens, UniProt P08842).
T2 sequence (P08842 whole entry): T1 sequence (whole entry)
Kind of data set: Inhibition of human purified steroid sulfatase. Summed up: (§1)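 Inhibitor is added in DMSO/Tris (1:1) and the reaction is started with enzyme. 4-MUS is 200 µM final. 4-Methylumbelliferone fluorescence (ex 360/em 460 nm) is followed for 10 min at 25 °C. Triplicates; percent activity is taken versus an inhibitor-free control and IC50 derived.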

Data set [3] concerns the target T1, Steryl-sulfatase (Homo sapiens). Kind of data set: (§2) Inhibition of human steroid sulfatase using 4-methylumbelliferyl sulfate substrate after 5 mins by Kitz-Wilson plot analysis.
Data set [4] has as its target T2, Steryl-sulfatase. The data set is described as §2.
The target of data set [5] is T1, Steryl-sulfatase (Homo sapiens). Kind of data set: Ratio of Kinact to Ki for human steroid sulfatase after 5 mins by Kitz-Wilson plot analysis.
Data set [6] deals with T2, Steryl-sulfatase. Briefly: Time-dependent inhibition of human steroid sulfatase using 4-methylumbelliferyl sulfate substrate by Kitz-Wilson plot analysis.
Data set [7] concerns the target T2, Steryl-sulfatase. Briefly: (§3) Inhibition of human steroid sulfatase using 4-methylumbelliferyl sulfate substrate after 10 mins by fluorescence assay. Summed up: as §1
Data set [8] concerns the target T2, Steryl-sulfatase. Briefly: Non-Competitive inhibition of human steroid sulfatase using 4-methylumbelliferyl sulfate substrate by Lineweaver-Burk plot analysis.
A short description of data set [9]: Aqueous solubility of the compound. Format: physicochemical. Conditions: buffer.
Data set [10] deals with T1, Steryl-sulfatase (Homo sapiens). Briefly: Inhibition of human steroid sulfatase using 4-methylumbelliferyl sulfate as substrate at 10 uM by fluorescence assay.
Data set [11] shares this target. Kind of data set: Inhibition of human steroid sulfatase using 4-methylumbelliferyl sulfate substrate at 50 uM by fluorescence assay.
Data set [12] has the same target. The description is as §3. Summed up: as §1
The target in data set [13] is T2, Steryl-sulfatase. Kind of data set: Mixed type inhibition of human steroid sulfatase using 4-methylumbelliferyl sulfate substrate by Lineweaver-Burk plot analysis.
Data set [14] deals with T1, Steryl-sulfatase (Homo sapiens). Briefly: Inhibition of human steroid sulfatase using 4-methylumbelliferyl sulfate substrate at 1 uM after 60 mins by fluorescence assay.
Data set [15] addresses T2, Steryl-sulfatase. Kind of data set: Inhibition of human steroid sulfatase using 4-methylumbelliferyl sulfate substrate over 50 mins by Kitz-Wilson plot analysis.
Data set [16] deals with T1, Steryl-sulfatase (Homo sapiens). Briefly: Inhibition of human steroid sulfatase using 4-methylumbelliferyl sulfate substrate at 10 uM after 60 mins by fluorescence assay.
The target is the same in data set [17]. Kind of data set: Reversible inhibition of human steroid sulfatase using 4-methylumbelliferyl sulfate as substrate at 50 uM after 10 mins by fluorescence assay.

Data on 23 molecules can be found in ChEMBL document CHEMBL1833950, “Inhibition of steroid sulfatase with 4-substituted estrone and estradiol derivatives” (Bioorg Med Chem, 2011).

Calls of active or inactive are those of the source. The calls are words filed in the database; no cut-off is given here.

For `C[C@]12CC[C@@H]3c4ccc(O)c(C=O)c4CC[C@H]3[C@@H]1CCC2=O`, the Activity in data set [1] stood at 2%. Also, the Ki on Steryl-sulfatase [2], on Steryl-sulfatase [4] and on Steryl-sulfatase [6] was 1500 nM each time. The Kinact in data set [3] turned out to be 0.13 min⁻¹. For the same molecule, the Ratio in data set [5] was found to be 1 ×10⁵ /M/min.

With `C[C@]12CC[C@@H]3c4cc(Br)c(O)cc4CC[C@H]3[C@@H]1CCC2=O`, the IC50 on Steryl-sulfatase [7] was 40000 nM.

`C[C@]12CC[C@@H]3c4ccc(O)c(Br)c4CC[C@H]3[C@@H]1CCC2=O` showed an IC50 against Steryl-sulfatase [7] of 4800 nM.

Consider `C[C@]12CC[C@@H]3c4cc([N+](=O)[O-])c(O)c([N+](=O)[O-])c4CC[C@H]3[C@@H]1CCC2=O`, for which 26000 nM corresponded to half-maximal inhibition on Steryl-sulfatase [7] (IC50).

As to `C[C@]12CC[C@@H]3c4ccc(O)c([N+](=O)[O-])c4CC[C@H]3[C@@H]1CCC2=O`, the Ki at Steryl-sulfatase [8] is 1400 nM. Further, half-maximal inhibition against Steryl-sulfatase [7] (IC50) was put at 2400 nM.

With `C[C@]12CC[C@@H]3c4cc(C=O)c(O)c(C=O)c4CC[C@H]3[C@@H]1CCC2=O`, the solubility result in data set [9] was “soluble”. Also, the “Inhibition activity (active/inactive)” value in data set [10] is “inactive”. This molecule also displayed an IC50 against Steryl-sulfatase [7] of 224000 nM.

For `C[C@]12CC[C@@H]3c4ccc(O)c(CO)c4CC[C@H]3[C@@H]1CCC2=O`, the inhibition in data set [11] came out at 46%.

Regarding `C[C@]12CC[C@@H]3c4cc(C=O)c(O)cc4CC[C@H]3[C@@H]1CCC2=O`, the “Inhibition activity (active/inactive)” value in data set [10] was “inactive”. For the same molecule, in data set [12], the inhibition entry is “inactive”.

With `C[C@]12CC[C@@H]3c4ccc(O)c(N)c4CC[C@H]3[C@@H]1CC[C@@H]2O`, in data set [11], the inhibition came out at 43%.

For the molecule `C[C@]12CC[C@@H]3c4ccc(O)c(F)c4CC[C@H]3[C@@H]1CC[C@@]2(O)Cc1ccccc1`, the results for the Ki at Steryl-sulfatase [13] and on Steryl-sulfatase [7] were 90 nM and 30 nM, respectively.

Take `C[C@]12CC[C@@H]3c4ccc(O)c(C=O)c4CC[C@H]3[C@@H]1CC[C@@]2(O)Cc1ccccc1`: the inhibition in [14] is 95%; in [12], “Dose-dependent effect”. Further, the Activity in [1] was 14%. Moreover, the “Inhibition activity (active/inactive)” value in data set [10] was “Active”. Also, the Kinact in data set [3] came to 0.021 min⁻¹. The Ratio in data set [5] was 2.3 ×10⁵ /M/min. Further, the Ki at Steryl-sulfatase [15] and at Steryl-sulfatase [6] was 85 nM in each case.

`C[C@]12CC[C@@H]3c4ccc(O)c(C#N)c4CC[C@H]3[C@@H]1CCC2=O`: the IC50 on Steryl-sulfatase [7] amounted to 6700 nM.

In data set [11], `C[C@]12CC[C@@H]3c4ccc(O)c(CN)c4CC[C@H]3[C@@H]1CC[C@@H]2O` registered an inhibition of 4%.

As to `C[C@]12CC[C@@H]3c4ccc(O)cc4CC[C@H]3[C@@H]1CC[C@@]2(O)Cc1ccccc1`, the Ki at Steryl-sulfatase [7] was 250 nM.

As to `C[C@]12CC[C@@H]3c4ccc(C=O)cc4CC[C@H]3[C@@H]1CCC2=O`, in data set [10], the “Inhibition activity (active/inactive)” value is “inactive”. Also, in data set [12], the inhibition entry is “inactive”.

Regarding `C[C@]12CC[C@@H]3c4cc(Br)c(O)c(C=O)c4CC[C@H]3[C@@H]1CCC2=O`, the “Inhibition activity (active/inactive)” value in data set [10] is “inactive”. The inhibition entry in data set [12] was “inactive”. This molecule came in with an IC50 against Steryl-sulfatase [7] of 145000 nM.

Consider `C[C@]12CC[C@@H]3c4ccc(O)c(F)c4CC[C@H]3[C@@H]1CCC2=O`, for which inhibition against Steryl-sulfatase [7] was half-maximal at 3300 nM (IC50).

`C[C@]12CC[C@@H]3c4cc(C=O)c(O)cc4CC[C@H]3[C@@H]1CC[C@@]2(O)Cc1ccccc1` yielded an inhibition in data set [16] of 15%.

Turning to `C[C@]12CC[C@@H]3c4ccc(O)c(C(=O)O)c4CC[C@H]3[C@@H]1CCC2=O`, inhibition against Steryl-sulfatase [7] was half-maximal at 215000 nM (IC50).

At Steryl-sulfatase [7], `C[C@]12CC[C@@H]3c4ccc(O)c([N+](=O)[O-])c4CC[C@H]3[C@@H]1CC[C@@H]2O` gave an IC50 of 2800 nM.

Take `C[C@]12CC[C@@H]3c4cc([N+](=O)[O-])c(O)c(C=O)c4CC[C@H]3[C@@H]1CCC2=O`: the “Inhibition activity (active/inactive)” value in data set [10] is “inactive”. In addition, in data set [12], the inhibition result was “inactive”. The inhibition in data set [17] was < 50%.

`C=Cc1c(O)ccc2c1CC[C@@H]1[C@@H]2CC[C@]2(C)C(=O)CC[C@@H]12` returned an inhibition in data set [11] of 45%.

Take `C[C@]12CC[C@@H]3c4cc([N+](=O)[O-])c(O)cc4CC[C@H]3[C@@H]1CCC2=O`: the IC50 against Steryl-sulfatase [7] was 17000 nM.

The IC50 is the concentration that gives 50% inhibition. Broadly, the inhibition is the drop in the measured response relative to a control, in per cent.
